The target in one test is GST-MIM-S1 (murine) (UniProt Q8R1S4). Description: pull-down.
In test [1] the target is T1, MIM-Myc (murine, UniProt Q8R1S4 1-759).
T1 sequence (looked up): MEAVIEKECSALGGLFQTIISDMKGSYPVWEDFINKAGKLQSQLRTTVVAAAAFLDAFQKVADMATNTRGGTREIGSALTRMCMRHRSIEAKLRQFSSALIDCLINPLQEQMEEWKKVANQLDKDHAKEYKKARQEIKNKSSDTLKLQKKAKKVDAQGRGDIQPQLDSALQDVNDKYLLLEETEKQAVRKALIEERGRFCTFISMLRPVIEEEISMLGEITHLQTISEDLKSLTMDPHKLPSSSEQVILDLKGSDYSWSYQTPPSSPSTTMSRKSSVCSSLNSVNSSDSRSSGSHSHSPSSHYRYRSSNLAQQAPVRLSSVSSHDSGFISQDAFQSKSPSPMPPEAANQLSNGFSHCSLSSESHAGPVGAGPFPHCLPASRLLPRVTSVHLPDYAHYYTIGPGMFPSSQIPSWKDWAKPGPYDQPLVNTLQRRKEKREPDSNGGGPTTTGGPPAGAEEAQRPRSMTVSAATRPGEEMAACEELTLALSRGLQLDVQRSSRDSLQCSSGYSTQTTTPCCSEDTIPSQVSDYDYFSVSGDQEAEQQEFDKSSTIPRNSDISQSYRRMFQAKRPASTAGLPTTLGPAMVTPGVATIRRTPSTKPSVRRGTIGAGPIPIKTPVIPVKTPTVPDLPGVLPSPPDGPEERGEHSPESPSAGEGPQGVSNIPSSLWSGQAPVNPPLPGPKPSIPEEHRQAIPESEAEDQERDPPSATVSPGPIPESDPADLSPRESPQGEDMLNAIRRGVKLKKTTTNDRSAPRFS
Description: co-IP.

A further test deals with T2, MIM-GFP (murine, UniProt Q8R1S4 1-759).
T2 sequence (looked up): T1 sequence (looked up)
Description: co-IP.

Test [2] has as its target T1, MIM-Myc. The test can be described thus: pull-down.
For a further test, the system named is MIM-I-BAR-Myc. The test can be described thus: Pull-down of cell lysates with GST-MIM-S1/-S2, unbound MIM by Western blot. Format: binding, murine. To be noted: GST-tagged recombinant peptide, Western blot anti-Myc, in words. In outline:
(§1)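 GST-tagged test peptide made in DH5α (0.5 mM IPTG added at OD600 0.3–0.4, then 90 min). It was captured on glutathione Sepharose 4B (2 h, 4°C) and washed in PBS. 293T cells were transfected with the Myc-tagged MIM construct and lysed 48 h later. Lysates were precipitated with the bead-bound peptide at varying concentrations. Supernatant (unbound MIM) and washed pellets were analysed by SDS-PAGE/anti-Myc Western blot with chemiluminescence.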
In general terms: In western blotting, separated proteins are transferred to a membrane and probed.

The subject of test [3] is MIM-Myc. The description is as above. Format: binding, murine. The following applies: GST-tagged recombinant peptide, Western blot anti-Myc, in words. Summed up: as §1

With MIM-I-BAR-Myc (domain or fragment), the Kd – broadly, the free concentration of one partner at which half of the binding sites on the other are occupied at equilibrium, for simple one-to-one binding – with GST-MIM-S1 (murine) worked out at 0.065 µM.
Turning to AFQKVADMATNTRGGTREIGSALTRMCMRHRSI [MIM-S3], the IC50 (usually the midpoint of a concentration-inhibition curve) in the test with MIM-Myc [1] was found to be 0.14 µM.

B1: GST-MIM-S1 (domain or fragment, murine, UniProt Q8R1S4 18-89, looked up)
chain: TIISDMKGSYPVWEDFINKAGKLQSQLRTTVVAAAAFLDAFQKVADMATNTRGGTREIGSALTRMCMRHRSI
B1 registered an IC50 with MIM-GFP of 0.213 µM. Further, binding with MIM-Myc [2] was put at a Kd of 0.11 µM.

B2: GST-MIM-S1: recombinant GST-tagged form of peptide MIM-S1 (protein)
chain: B1 chain
modifications: left off: GST, end not stated, kept
Turning to B2, the “pull-down of MIM-I-BAR-Myc from 293T lysates” value in the test with MIM-I-BAR-Myc is reported as “able to precipitate effectively”. The “pull-down of MIM-Myc from 293T lysates” value with MIM-Myc [3] is listed as “able to precipitate effectively”.

The values are drawn from PMC3624906 (The Biochemical journal, 2012).
